ChEMBL document CHEMBL1123505, “Synthesis, structure, and antitumor activity of N-salicyloyl-N'-(2-furylthiocarbonyl)hydrazine and its copper(II) complex” (1986)

Columns and labels:
Type in all cases: functional
[1] = test system: Mus musculus; test: Antitumor activity expressed as %T/C was tested against fibrosarcoma at the dosage of 5 mg/Kg (sc)
In short: (§1)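 Fibrosarcoma: 4 × 10⁶ cells were given sc to C₃H/He mice, 25–30 g. A single ip or sc dose in 0.89% saline followed on day three, with saline-injected controls. Mean life span of nonsurvivors excludes mice surviving 6 months or more, which were counted as tumour-free. T/C% is treated mean survival, excluding tumour-free survivors, divided by untreated mean life span ×100.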

[2] = test system: Mus musculus; test: Antitumor activity expressed as %T/C was tested against fibrosarcoma at the dosage of 10 mg/Kg (ip); in short: as §1
[3] = test system: Mus musculus; test: Antitumor activity expressed as average body weight change was tested against fibrosarcoma at the dosage of 5 mg/kg (sc)
In short: (§2)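 Fibrosarcoma-bearing C₃H/He mice (4 × 10⁶ cells sc) received a single ip or sc dose in 0.89% saline on day three after transplant; controls received saline. The day of injection was taken as day zero. Mice were weighed on alternate days up to 4 weeks. Values are average % weight change from the day of treatment to day 21.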

[4] = test system: Mus musculus; test: Antitumor activity against fibrosarcoma infected mice at the dosage of 10 mg/kg (ip) and expressed as no. of mice injected; T/C= 6/6
[5] = test system: Mus musculus; test: Antitumor activity expressed as the no. of mice surviving >6 months was tested against fibrosarcoma at the dosage of 25 mg/kg (sc)
In short: (§3)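 Fibrosarcoma was established by sc inoculation of 4 × 10⁶ cells in mice. On day 3 they received a single ip or sc injection of compound freshly suspended in 0.89% saline, with 5–10 mice per group. The count is of mice surviving 6 months or more after treatment, scored as tumor-free, with the percentage of the group also given.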

[6] = test system: Mus musculus; test: Antitumor activity expressed as mean life span of nonsurvivors in days (T/C) was tested against fibrosarcoma at the dosage of 50 mg/kg (ip); 45/27
In short: (§4)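 On day 3 after transplantation they received a single ip or sc dose of compound freshly suspended in 0.89% saline. Saline-injected controls were used, with 5–10 mice per group. Mean life span of treated nonsurvivors is shown against untreated controls, excluding mice surviving ≥6 months.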

[7] = test system: Mus musculus; test: Antitumor activity expressed as the no. of mice surviving >6 months was tested against fibrosarcoma at the dosage of 25 mg/kg (ip); in short: as §3
[8] = test system: Mus musculus; test: Antitumor activity expressed as mean life span of nonsurvivors in days (T/C) was tested against fibrosarcoma at the dosage of 10 mg/kg (sc); 37/27; in short: as §4
[9] = test system: Mus musculus; test: Antitumor activity against Dalton's lymphoma infected mice at the dosage of 2 mg/kg (ip) and expressed as no. of mice injected; T/C= 5/5
[10] = test system: Mus musculus; test: Antitumor activity expressed as mean life span of nonsurvivors in days (T/C) was tested against fibrosarcoma at the dosage of 25 mg/kg (sc); 41/26; in short: as §4
[11] = test system: Mus musculus; test: Antitumor activity expressed as average body weight change was tested against fibrosarcoma at the dosage of 25 mg/kg (Ip); in short: as §2
[12] = test system: Mus musculus; test: Antitumor activity expressed as mean life span of nonsurvivors in days (T/C) was tested against fibrosarcoma at the dosage of 5 mg/kg (ip); 41/27; in short: as §4
[13] = test system: Mus musculus; test: Antitumor activity against Dalton's lymphoma infected mice at the dosage of 10 mg/kg (ip) and expressed as no. of mice injected; T/C= 5/5
[14] = test system: Mus musculus; test: Antitumor activity expressed as %T/C was tested against Dalton's lymphoma at the dosage of 25 mg/Kg (ip)
In short: (§5)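 Dalton's lymphoma: 2 × 10⁷ ascites cells were given ip to DbA mice, 18–20 g. A single ip dose in 0.89% saline followed on day two, with saline-injected controls. Mean life span was calculated excluding mice that survived 6 months or more. T/C% is the mean survival of treated mice, excluding tumour-free survivors, divided by the mean life span of untreated mice ×100.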

[15] = test system: Mus musculus; test: Antitumor activity expressed as mean life span of nonsurvivors in days (T/C) was tested against fibrosarcoma at the dosage of 5 mg/kg (sc); 36/26; in short: as §4
[16] = test system: Mus musculus; test: Antitumor activity expressed as mean life span of nonsurvivors in days (T/C) was tested against fibrosarcoma at the dosage of 25 mg/kg (ip); 40/28; in short: as §4
[17] = test system: Mus musculus; test: Antitumor activity expressed as %T/C was tested against fibrosarcoma at the dosage of 25 mg/Kg (sc); in short: as §1
[18] = test system: Mus musculus; test: Antitumor activity against fibrosarcoma infected mice at the dosage of 5 mg/kg (sc) and expressed as no. of mice injected; T/C= 7/7
[19] = test system: Mus musculus; test: Antitumor activity against Dalton's lymphoma infected mice at the dosage of 25 mg/kg (ip) and expressed as no. of mice injected; T/C= 5/5
[20] = test system: Mus musculus; test: Antitumor activity expressed as average body weight change was tested against fibrosarcoma at the dosage of 5 mg/kg (Ip); in short: as §2
[21] = test system: Mus musculus; test: Antitumor activity expressed as the no. of mice surviving >6 months was tested against fibrosarcoma at the dosage of 5 mg/kg (ip); in short: as §3
[22] = test system: Mus musculus; test: Antitumor activity expressed as average body weight change was tested against fibrosarcoma at the dosage of 25 mg/kg (sc); in short: as §2
[23] = test system: Mus musculus; test: Antitumor activity expressed as mean life span of nonsurvivors in days (T/C) was tested against Dalton's lymphoma at the dosage of 25 mg/kg (ip); 41/21
[24] = test system: Mus musculus; test: Antitumor activity against fibrosarcoma infected mice at the dosage of 25 mg/kg (ip) and expressed as no. of mice injected; T/C= 10/10
[25] = test system: Mus musculus; test: Antitumor activity expressed as the no. of mice surviving >6 months was tested against fibrosarcoma at the dosage of 10 mg/kg (ip); in short: as §3
[26] = test system: Mus musculus; test: Antitumor activity against fibrosarcoma infected mice at the dosage of 10 mg/kg (sc) and expressed as no. of mice injected; T/C= 8/7
[27] = test system: Mus musculus; test: Antitumor activity expressed as %T/C was tested against fibrosarcoma at the dosage of 25 mg/Kg (ip); in short: as §1
[28] = test system: Mus musculus; test: Antitumor activity against fibrosarcoma infected mice at the dosage of 50 mg/kg (ip) and expressed as no. of mice injected; T/C= 8/8
[29] = test system: Mus musculus; test: Antitumor activity against fibrosarcoma infected mice at the dosage of 25 mg/kg (sc) and expressed as no. of mice injected; T/C= 8/9
[30] = test system: Mus musculus; test: Antitumor activity expressed as average body weight change was tested against fibrosarcoma at the dosage of 10 mg/kg (Ip); in short: as §2
[31] = test system: Mus musculus; test: Antitumor activity expressed as %T/C was tested against Dalton's lymphoma at the dosage of 2 mg/Kg (ip); in short: as §5
[32] = test system: Mus musculus; test: Antitumor activity expressed as %T/C was tested against fibrosarcoma at the dosage of 10 mg/Kg (sc); in short: as §1
[33] = test system: Mus musculus; test: Antitumor activity expressed as mean life span of nonsurvivors in days (T/C) was tested against Dalton's lymphoma at the dosage of 10 mg/kg (ip); 33/21
[34] = test system: Mus musculus; test: Antitumor activity expressed as %T/C was tested against Dalton's lymphoma at the dosage of 10 mg/Kg (ip); in short: as §5
[35] = test system: Mus musculus; test: Antitumor activity expressed as %T/C was tested against fibrosarcoma at the dosage of 5 mg/Kg (ip); in short: as §1
[36] = test system: Mus musculus; test: Antitumor activity expressed as the no. of mice surviving >6 months was tested against fibrosarcoma at the dosage of 50 mg/kg (ip); in short: as §3
[37] = test system: Mus musculus; test: Antitumor activity expressed as average body weight change was tested against fibrosarcoma at the dosage of 50 mg/kg (Ip); in short: as §2
[38] = test system: Mus musculus; test: Antitumor activity expressed as mean life span of nonsurvivors in days (T/C) was tested against Dalton's lymphoma at the dosage of 2 mg/kg (ip); 27/21
[39] = test system: Mus musculus; test: Antitumor activity expressed as average body weight change was tested against fibrosarcoma at the dosage of 10 mg/kg (sc); in short: as §2
[40] = test system: Mus musculus; test: Antitumor activity expressed as mean life span of nonsurvivors in days (T/C) was tested against fibrosarcoma at the dosage of 10 mg/kg (ip); 38/26; in short: as §4
[41] = test system: Mus musculus; test: Antitumor activity against fibrosarcoma infected mice at the dosage of 5 mg/kg (ip) and expressed as no. of mice injected; T/C= 8/6
[42] = test system: Mus musculus; test: Antitumor activity expressed as %T/C was tested against fibrosarcoma at the dosage of 50 mg/Kg (ip); in short: as §1

O=C(NN=C(S)c1ccco1)c1ccccc1O
T/C [1]: 139% | T/C [2]: 146% | Average body weight change [3]: 11.62% | T/C [4]: 6 | No. of mice surviving >6 months [5]: 6 | T/C [6]: 45 days | No. of mice surviving >6 months [7]: 5 | T/C [8]: 37 days | T/C [9]: 5 | T/C [10]: 41 days | Average body weight change [11]: 7.88% | T/C [12]: 41 days | T/C [13]: 5 | T/C [14]: 195% | T/C [15]: 36 days | T/C [16]: 40 days | T/C [17]: 158% | T/C [18]: 7 | T/C [19]: 5 | Average body weight change [20]: 15.1% | No. of mice surviving >6 months [21]: 4 | Average body weight change [22]: 9.96% | T/C [23]: 41 days | T/C [24]: 10 | No. of mice surviving >6 months [25]: 3 | T/C [26]: 8 | T/C [27]: 143% | T/C [28]: 8 | T/C [29]: 8 | Average body weight change [30]: 11.27% | T/C [31]: 128% | T/C [32]: 137% | T/C [33]: 33 days | T/C [34]: 157% | T/C [35]: 152% | No. of mice surviving >6 months [36]: 6 | Average body weight change [37]: 2.65% | T/C [38]: 27 days | Average body weight change [39]: 12.31% | T/C [40]: 38 days | T/C [41]: 8 | T/C [42]: 167%
